In PubChem BioAssay:
The source made the active and inactive calls.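 How the source made its calls, unless noted: active means Her2 level under about 52% in both replicate screens, with viability over 70% of control (limit read from the data); inconclusive means Her2 under the limit in one screen only, or viability under 70%; inactive means Her2 level above the set limit.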

Key:
[1] = reducers of endogenous Her2 protein level, primary screen, SKBR3 breast tumor cells, AlphaScreen, ATP viability (AID 461); conditions: 18-24 h, measured here: SKBR3 viability, ATP luminescence, at 10 µM;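 on Her2 level: lower value means less Her2 protein in the cells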;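 on viability: percent of carrier control wells set as 100% viability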
[2] = molecular target: Receptor tyrosine-protein kinase erbB-2 (Homo sapiens) (UniProt P04626); experiment: as above; conditions: 18-24 h, at 10 µM, stronger effect = lower value
[3] = SK-BR-3 cell growth inhibitors, pilot screen, 24 h, human (AID 572;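 active means viability at or below 10% of carrier control in both of two separate runs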;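 further: compound exposure lasted between 18 and 24 h rather than exactly 24 h; 100% = carrier-treated control wells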); conditions: SK-BR-3 viability, CellTiter-Glo luminescence, at 10 µM, stronger effect = lower value
[4] = HUVEC growth inhibition – cell-based, human, primary screen (AID 575;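 active means viability at or below 30% in both replicate assays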;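 further: 100% = median of untreated cell wells with 0.1% DMSO on each plate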); conditions: HUVEC proliferation, CellTiter-Glo luminescence, 72 h; at 10 µM; stronger effect = lower value
How it was run: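 Material: primary human umbilical vein endothelial cells / Schedule: 72 h exposure, 37 °C, 5% CO2, 30 min RT equilibration / Signal: ATP-based CellTiter-Glo luminescent read / Read-out basis: percent of median DMSO-control luminescence / Control set: 32 DMSO-only cell-control wells (high), 32 MePR drug-control wells (low) per plate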

[5] = growth inhibitors of H69AR lung tumor, primary screen, human, duplicate replicates (AID 580;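 active means viability at or under a set limit in both replicates, limit being median viability minus 3 SD, cut at about 48% in these data, passing the limit was not always enough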;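 further: 100% = mean luminescence of untreated wells and 0% = no signal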); conditions: H69AR lung tumor cells viability, ATP luminescence, 72 h; at 10 µM; stronger effect = lower value
[6] = reversal of MRP1-mediated doxorubicin resistance, pilot screen, H69AR cells, doxorubicin co-treatment (AID 601;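 active means viability loss from added drug above about 55%, and viability with drug at most 40%, in both replicates, limit read from the data, passing the limit was not always enough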); conditions: CellTiter-Glo, 72 h, at 10 µM; for differential viability (reversal): stronger effect = higher value
[7] = 384-well plate pilot, post-Golgi transport modulator project, inhibition of yeast transport mutant growth (AID 636; in the data active means inhibition above about 31%); conditions: absorbance 615 nm, about 18 h, stronger effect = higher value
[8] = growth suppression of yeast trafficking mutant, preliminary HTS, modulators of trafficking downstream of Golgi apparatus project, 1536-format plate, OD 615 nm (AID 637; in the data active means inhibition above about 30%); conditions: yeast transport mutant growth, absorbance 615 nm, 18 h; stronger effect = higher value
[9] = H69AR cells + 2 uM doxorubicin, measured here: viability with 2 uM doxorubicin, stronger effect = lower value
[10] = H69AR cells, compound alone cytotoxicity

Receptor tyrosine-protein kinase erbB-2 (Homo sapiens), sequence (P04626 whole entry, looked up): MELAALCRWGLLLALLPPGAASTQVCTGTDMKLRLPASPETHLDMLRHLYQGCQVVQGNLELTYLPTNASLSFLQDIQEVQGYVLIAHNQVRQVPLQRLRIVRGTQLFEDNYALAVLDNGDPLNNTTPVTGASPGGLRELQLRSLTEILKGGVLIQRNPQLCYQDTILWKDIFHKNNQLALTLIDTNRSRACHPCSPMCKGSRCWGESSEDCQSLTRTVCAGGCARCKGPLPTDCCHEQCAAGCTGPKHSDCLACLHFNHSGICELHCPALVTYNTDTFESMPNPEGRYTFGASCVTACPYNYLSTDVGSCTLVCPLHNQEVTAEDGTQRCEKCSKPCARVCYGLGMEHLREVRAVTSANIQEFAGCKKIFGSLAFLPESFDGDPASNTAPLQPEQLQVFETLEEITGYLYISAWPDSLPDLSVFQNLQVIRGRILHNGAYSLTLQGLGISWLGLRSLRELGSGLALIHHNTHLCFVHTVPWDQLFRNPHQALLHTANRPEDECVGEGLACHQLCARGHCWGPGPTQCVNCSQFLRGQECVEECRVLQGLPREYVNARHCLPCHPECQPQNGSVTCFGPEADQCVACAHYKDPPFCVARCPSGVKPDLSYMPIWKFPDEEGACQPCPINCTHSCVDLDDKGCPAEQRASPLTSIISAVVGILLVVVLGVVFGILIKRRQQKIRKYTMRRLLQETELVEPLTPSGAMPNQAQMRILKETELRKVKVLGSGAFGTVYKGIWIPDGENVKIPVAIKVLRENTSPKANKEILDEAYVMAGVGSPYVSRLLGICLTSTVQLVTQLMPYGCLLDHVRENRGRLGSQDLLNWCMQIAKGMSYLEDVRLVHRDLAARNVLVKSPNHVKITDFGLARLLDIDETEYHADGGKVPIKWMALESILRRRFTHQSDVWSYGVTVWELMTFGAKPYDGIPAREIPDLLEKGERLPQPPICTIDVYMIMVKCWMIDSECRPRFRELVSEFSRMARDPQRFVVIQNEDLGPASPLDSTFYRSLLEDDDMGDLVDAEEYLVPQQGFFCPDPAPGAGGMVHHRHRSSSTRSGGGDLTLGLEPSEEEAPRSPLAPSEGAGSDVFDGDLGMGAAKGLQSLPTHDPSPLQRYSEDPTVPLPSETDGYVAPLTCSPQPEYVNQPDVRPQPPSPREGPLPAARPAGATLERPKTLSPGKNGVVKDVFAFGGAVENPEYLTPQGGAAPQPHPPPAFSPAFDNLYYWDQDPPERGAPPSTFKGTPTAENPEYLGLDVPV

SMILES | viability [1] [%] | Her2 level [2] | viability [3] | viability [4] | viability [5] | differential viability (reversal) ([6]; H69AR cells + 2 uM doxorubicin) | viability [6, 9] [%] | viability [6, 10] [%] | inhibition [7] | inhibition [8]
Cc1ccc2c(c1)NC(=O)C(CC(=O)NC1CCCCC1C)O2 (stereo not given) | 110 | 86.5% (inactive) | 110% (inactive) | 103% (inactive) | 97.1% (inactive) | -3.58% (inactive) | 101 | 97.1 | -2.53% (inactive) | -1.15% (inactive)
COc1ccc(-n2c(=O)c3c4c(sc3n3c(C)nnc23)CCCC4)cc1 | 78.5 | 94% (inactive) | 78.5% (inactive) | 101% (inactive) | 96.5% (inactive) | 15.6% (inactive) | 80.9 | 96.5 | 0.13% (inactive) | -5.33% (inactive)
CCOC(=O)c1cnc(SCC)[nH]c1=O | 84.5 | 101% (inactive) | 84.5% (inactive) | 84.4% (inactive) | 97% (inactive) | -5.68% (inactive) | 103 | 97 | -1.92% (inactive) | -8% (inactive)
Cc1ccc(N2CC(C)Cn3c2nc2c3c(=O)n(CC(=O)OCc3ccccc3)c(=O)n2C)cc1C (stereo not given) | 86.5 | 99.5% (inactive) | 86.5% (inactive) | 74.8% (inactive) | 93.8% (inactive) | 26.6% (inactive) | 67.2 | 93.8 | -4.32% (inactive) | 1.97% (inactive)
Fc1cccc2sc(N3CCOCC3)nc12 | 93.5 | 80.5% (inactive) | 93.5% (inactive) | 83.9% (inactive) | 96.8% (inactive) | 15.4% (inactive) | 81.4 | 96.8 | -4.87% (inactive) | 5.17% (inactive)
COc1ccccc1N1CCN(C(=O)C2CCCO2)CC1 (stereo not given) | 98.5 | 92.5% (inactive) | 98.5% (inactive) | 90% (inactive) | 97.5% (inactive) | -0.265% (inactive) | 97.8 | 97.5 | -1.69% (inactive) | 1.8% (inactive)
CCn1c(SCC(N)=O)nc2c1c(=O)n(C)c(=O)n2C | 107 | 95% (inactive) | 107% (inactive) | 90% (inactive) | 95.9% (inactive) | 4.83% (inactive) | 91.1 | 95.9 | -2.63% (inactive) | -1.27% (inactive)
O=C(O)CCc1ccc(-c2cccs2)o1 | 94 | 86% (inactive) | 94% (inactive) | 95.9% (inactive) | 95.9% (inactive) | 4.25% (inactive) | 91.6 | 95.9 | -0.26% (inactive) | -5.67% (inactive)
Cc1ccc(-n2ncc3c(Nc4c(C)n(C)n(-c5ccccc5)c4=O)ncnc32)c(C)c1 | 99 | 94.5% (inactive) | 99% (inactive) | 96.2% (inactive) | 92.3% (inactive) | 9.15% (inactive) | 83.2 | 92.3 | -4.8% (inactive) | 1.45% (inactive)
Cc1cc(N2CCN(c3ccccn3)CC2)n2nc(C)nc2n1 | 102 | 114% (inactive) | 102% (inactive) | 90.2% (inactive) | 87.4% (inactive) | -7.31% (inactive) | 94.7 | 87.4 | -4.23% (inactive) | -7% (inactive)
CC1(CC(=O)O)C(=O)N=C2C=CC=CN21 (stereo not given) | 93 | 87.5% (inactive) | 93% (inactive) | 97.9% (inactive) | 89.4% (inactive) | 5.18% (inactive) | 84.2 | 89.4 | -4.93% (inactive) | 0.16% (inactive)
C=CCN(C(=O)CNS(=O)(=O)c1ccccc1)C(C(=O)NCCOC)c1ccncc1 (stereo not given) | 100 | 103% (inactive) | 100% (inactive) | 97.6% (inactive) | 102% (inactive) | 5.81% (inactive) | 96.3 | 102 | -4.27% (inactive) | -9.84% (inactive)
Cc1ccc(S(=O)(=O)N2CCOCC(=O)NCCOCCNC(=O)COCC2)cc1 | 93.5 | 102% (inactive) | 93.5% (inactive) | 95.4% (inactive) | 106% (inactive) | 8.95% (inactive) | 96.9 | 106 | -4.13% (inactive) | -4.26% (inactive)
COc1ccc(CNc2nc3nc(C)cc(C)n3n2)cc1OC | 104 | 94.5% (inactive) | 104% (inactive) | 111% (inactive) | 108% (inactive) | 5.1% (inactive) | 103 | 108 | -1.71% (inactive) | 7.21% (inactive)
COc1ccc(N2C(=O)CC(NC3CC3)C2=O)cc1 (stereo not given) | 100 | 89.5% (inactive) | 100% (inactive) | 94.7% (inactive) | 91.2% (inactive) | 0.64% (inactive) | 90.5 | 91.2 | -3.82% (inactive) | -6% (inactive)
Fc1ccc(-c2csc3nnc(SCc4cccnc4)n23)cc1 | 108 | 112% (inactive) | 108% (inactive) | 85.7% (inactive) | 82.9% (inactive) | -2.03% (inactive) | 84.9 | 82.9 | -4.62% (inactive) | 8.33% (inactive)
COC(=O)C1=C(C)Nc2nnnn2C1c1cccs1 (stereo not given) | 95.5 | 101% (inactive) | 95.5% (inactive) | 104% (inactive) | 96.9% (inactive) | 3.09% (inactive) | 93.8 | 96.9 | 2.84% (inactive) | 5.71% (inactive)
